In ChEMBL document CHEMBL2385051, “Facile synthesis of new imidazo[1,2-a]pyridines carrying 1,2,3-triazoles via click chemistry and their antiepileptic studies” (Bioorg Med Chem Lett, 2013) one finds Activity, minimal effective dose and TD50 data, which are given here for six molecules.

Calls of active or inactive are those of the source. No cut-off for these calls is given here.

The test system of series [1] is Mus musculus. The series is described as follows: Neurotoxicity in NMRI mouse assessed as minimal motor impairment at 20 to 100 mg/kg, ip after 4 hrs by rotarod test. The settings on record: in vivo. In kind it is toxicity, organism-based. Also on record: dose 20-100 mg/kg, route intraperitoneal. In outline: (§1)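 Rotarod motor-impairment test in mice given 20, 40 and 100 mg/kg doses, read 0.5 and 4 h after administration. The value recorded is the minimal dose producing toxicity in more than 50% of mice.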

Series [2] deals with Mus musculus. Briefly: Anticonvulsant activity in ip dosed NMRI mouse assessed as dose required to cause protection against subcutaneous pentylene tetrazole-induced seizure after 0.5 hrs. In kind it is functional. The settings on record: read-out: MED. In short, it runs like this:
(§2)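 Mice received 20, 40 and 100 mg/kg test doses. Seizures were induced by electrical shock (MES) or PTZ injection (scPTZ) at 0.5 and 4 h after dosing. The value recorded is the minimal dose protecting more than 50% of mice against seizure.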

In series [3] the test system is Mus musculus. The series is described as follows: Anticonvulsant activity in ip dosed NMRI mouse assessed as dose required to cause protection against subcutaneous pentylene tetrazole-induced seizure after 4 hrs. The series is classed as functional. The settings on record: read-out: MED. In outline: as §2
Series [4] concerns Mus musculus. Briefly: Anticonvulsant activity in ip dosed NMRI mouse assessed as dose required to cause protection against maximal electroshock-induced seizures after 4 hrs. The settings on record: read-out: MED. The series is classed as functional. In outline: as §2
(In general: The maximal electroshock test induces tonic seizures with an electrical stimulus.)

Series [5] concerns Mus musculus. The series is described as follows: Neurotoxicity in NMRI mouse assessed as minimal motor impairment at 20 to 100 mg/kg, ip after 0.5 hrs by rotarod test. The series is classed as toxicity, organism-based. The settings on record: in vivo. The arrangement: dose 20-100 mg/kg, route intraperitoneal. In outline:
as §1
For orientation: Falling from the rotarod earlier than controls is read as motor impairment.

For series [6], the system named is Mus musculus. The series is described as follows: Anticonvulsant activity in ip dosed NMRI mouse assessed as dose required to cause protection against maximal electroshock-induced seizures after 0.5 hrs. The series is classed as functional. The settings on record: read-out: MED. In outline:
as §2

In series [7] the test system is Mus musculus. The series is described as follows: Anticonvulsant activity in NMRI mouse assessed as protection against maximal electroshock-induced seizures at 20 to 100 mg/kg, ip after 4 hrs. The series is classed as functional, organism-based. In outline:
as §2

In series [8] the test system is Mus musculus. Briefly: Anticonvulsant activity in NMRI mouse assessed as protection against maximal electroshock-induced seizures at 20 to 100 mg/kg, ip after 0.5 hrs. In kind it is functional, organism-based. In short, it runs like this: as §2
The test system of series [9] is Mus musculus. The series is described as follows: Anticonvulsant activity in NMRI mouse assessed as protection against subcutaneous pentylene tetrazole-induced seizure at 20 to 100 mg/kg, ip after 0.5 hrs. The series is classed as functional, organism-based. In outline: as §2
A short description of series [10]: Neurotoxicity in ip dosed NMRI mouse assessed as dose required to cause minimal motor impairment after 0.5 hrs by rotarod test. In kind it is toxicity, organism-based. The settings on record: in vivo, read-out: MTC50. In short, it runs like this:
as §1

Series [11] can be described thus: Neurotoxicity in ip dosed NMRI mouse assessed as dose required to cause minimal motor impairment after 4 hrs by rotarod test. The series is classed as toxicity, organism-based. The settings on record: in vivo, read-out: MTC50. In outline: as §1

Regarding `Cc1ccc(-c2nc3c(C)cccn3c2/C=N/OCc2cn(Cc3ccc([N+](=O)[O-])cc3)nn2)cc1`, the Activity result with Mus musculus [1] and in the series with Mus musculus [5] was “Non-toxic” in each case. In addition, the minimal effective dose in the series with Mus musculus [2] was 20 mg/kg; in the series on Mus musculus [3] it was 20 mg/kg; in the series on Mus musculus [4], 40 mg/kg; in the series on Mus musculus [6], 40 mg/kg.

In the case of `Cc1ccc(-c2nc3ccc(Br)cn3c2/C=N/OCc2cn(Cc3ccc([N+](=O)[O-])cc3)nn2)cc1`, the Activity entry in the series with Mus musculus [1] and in the series with Mus musculus [5] was “Non-toxic” throughout. Moreover, the minimal effective dose in the series with Mus musculus [2] worked out at 20 mg/kg; with Mus musculus [3], 20 mg/kg; in the series on Mus musculus [4], 100 mg/kg; in the series on Mus musculus [6] it was 40 mg/kg.

Consider `O=C1NC(=O)C(c2ccccc2)(c2ccccc2)N1` [PHENYTOIN], for which the minimal effective dose in the series with Mus musculus [4] and in the series on Mus musculus [6] was 20 mg/kg each time.

For the molecule `Cc1cccn2c(/C=N/OCc3cn(Cc4ccc([N+](=O)[O-])cc4)nn3)c(-c3ccc(F)cc3)nc12`, the result in the series on Mus musculus [7], in the series with Mus musculus [8] and in the series on Mus musculus [9] was inactive. Also, the minimal effective dose in the series with Mus musculus [3] came out at 40 mg/kg. Also, the TD50 at 0.5 h in series [10] is 100 mg/kg. The TD50 at 4 h in [11] was 100 mg/kg.

On to `Cc1cccn2c(/C=N/OCc3cn(Cc4ccc(C#N)cc4)nn3)c(-c3ccc(F)cc3)nc12`, for which the result in the series on Mus musculus [7], with Mus musculus [8] and with Mus musculus [9] was inactive. Besides, the minimal effective dose in the series with Mus musculus [3] stood at 40 mg/kg. In series [10], the TD50 at 0.5 h was 100 mg/kg. In addition, in series [11], the TD50 at 4 h came to 100 mg/kg.

On to `C#CCO/N=C/c1c(-c2ccc(C)cc2)nc2c(C)cccn12`, for which the Activity result in the series on Mus musculus [1] and with Mus musculus [5] was “Non-toxic” throughout. Also, the minimal effective dose in the series with Mus musculus [2] was 20 mg/kg; in the series with Mus musculus [3], 20 mg/kg; in the series with Mus musculus [4], 40 mg/kg; with Mus musculus [6], 20 mg/kg.
